Assay results reported in ChEMBL document CHEMBL4425094, “Novel Benzo[a]quinolizidine Analogs Induce Cancer Cell Death through Paraptosis and Apoptosis” (J Med Chem, 2016).
Active and inactive are the calls of the source. The calls are words filed in the database; no cut-off is given here.

Experiments:
PC-3M [1] = assay: Antitumor activity against human PC3M-lluc-C6 cells xenografted in athymic Balb/c mouse assessed as tumor growth inhibition at 15 mg/kg, ip administered every 2 days for 18 days; assay type: functional; details: read-out: TGI
PC-3 [2] = assay: Induction of autophagy in human PC3 cells assessed as vacuole formation at 1 uM after 24 hrs in presence of PI3K inhibitor 3-MA by phase-contrast microscopic analysis; assay type: functional, cell-based
Procedure, shortened: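 PC3 cells were pretreated with the autophagy inhibitor (3-MA or E64d), then exposed to 1 μM test agent for 24 h. Morphology was imaged by phase-contrast microscopy, and viability was read by MTT at 570 nm. Comparison was against agent-only cells.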

PC-3 [3] = assay: Induction of cell cycle arrest in human PC3 cells assessed as accumulation in G2 phase at 1 uM after 24 hrs by […]propidium iodide based flow cytometric analysis (reference value: 16.3 to 25 %); assay type: functional
PC-3M [4] = assay: Antitumor activity against human PC3M-lluc-C6 cells xenografted in athymic Balb/c mouse assessed as decrease in tumor burden by measuring photon intensity at 15 mg/kg, ip measured on day 9 by bioluminescence method (reference value: 6.501 x 10^9 photons/s/cm2); assay type: functional
PC-3 [5] = assay: Cytotoxicity against human PC3 cells assessed as reduction in cell viability at 1 uM after 24 hrs in presence of PI3K inhibitor 3-MA by MTT assay; assay type: functional, cell-based
Procedure, shortened: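 PC3 cells pretreated with autophagy inhibitor 3-MA or E64d, then given 1 μM compound for 24 h. Viability measured by MTT (4 h, 570 nm). Morphology checked by phase-contrast microscopy.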

PC-3 [6] = assay: Induction of vacuolization in human PC3 cells in presence of AcT-D after 24 hrs by phase-contrast microscopic analysis; assay type: functional, cell-based
Procedure, shortened: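 PC3 cells pretreated with 10 μM actinomycin D or 5 μM cycloheximide, then treated with agent for 24 h. Vacuolization imaged by phase-contrast microscopy; viability by MTT.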

PC-3 [7] = assay: Induction of cell cycle arrest in human PC3 cells assessed as accumulation in G0/G1 phase at 2 uM after 24 hrs by […]propidium iodide based flow cytometric analysis (reference value: 43.5 to 62.5 %); assay type: functional
PC-3M [8] = assay: Antitumor activity against human PC3M-lluc-C6 cells xenografted in athymic Balb/c mouse assessed as tumor weight at 15 mg/kg, ip administered every 2 days for 18 days (reference value: 0.71 +/- 0.06 g); assay type: functional
PC-3 [9] = assay: Induction of apoptosis in human PC3 cells assessed as late apoptotic cells at 1 uM after 24 hrs by Annexin V-FITC/propidium iodide based flow cytometric analysis (reference value: 1.1 %); assay type: functional
Procedure, shortened: (§1)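 PC3 cells exposed to 0.5, 1 or 2 μM for 24 h, then stained with Annexin V-FITC and PI and analyzed by FACSCalibur flow cytometry. Populations assigned as necrotic (Annexin V−/PI+), late apoptotic (double positive), normal (Annexin V−/PI−) and early apoptotic (Annexin V+/PI−). DMSO vehicle control.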

PC-3 [10] = assay: Induction of autophagy in human PC3 cells assessed as upregulation of LC3 expression after 24 hrs by Western blot analysis; assay type: functional, cell-based
Procedure, shortened: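 PC3 cells in RPMI 1640 with 10% FBS, treated at 50−70% confluence for a time course up to 24 h; DMSO vehicle control. Lysed in RIPA buffer; 40 μg protein run on SDS-PAGE, transferred to nitrocellulose, primary antibody overnight at 4 °C, HRP secondary 45 min, ECL detection. GAPDH or β-actin loading control.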

PC-3 [11] = assay: Induction of apoptosis in human PC3 cells assessed as early apoptotic cells at 0.5 uM after 24 hrs by Annexin V-FITC/propidium iodide based flow cytometric analysis (reference value: 2.3 %); assay type: functional; procedure, shortened: as §1
[12] = Toxicity in athymic Balb/c mouse assessed as body weight loss at 15 mg/kg, ip administered every 2 days for 18 days; assay type: organism-based; details: in vivo
Procedure, shortened: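 Male athymic BALB/c-nu mice bearing subcutaneous PC3M-luc-C6 xenografts, n = 5 per group. Dosing was 15 mg/kg i.p. every 2 days for 18 days versus placebo and docetaxel 15 mg/kg groups. Body weight was recorded over the treatment period.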

PC-3 [13] = assay: Induction of ER stress in human PC3 cells assessed as upregulation of CHOP after 24 hrs by Western blot analysis; assay type: functional, cell-based
Procedure, shortened: (§2)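 PC3 cells in RPMI 1640 with 10% FBS, treated with compound for timed intervals. DMSO vehicle control. Lysis in RIPA buffer, 40 μg protein per lane on SDS-PAGE, transfer to nitrocellulose. Primary antibodies overnight at 4 °C, HRP-secondary 45 min, ECL detection. GAPDH or β-actin used as loading control.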

PC-3 [14] = assay: Induction of ER stress in human PC3 cells assessed as upregulation of GRP78 after 4 hrs by Western blot analysis; assay type: functional, cell-based; procedure, shortened: as §2
[15] = biological target: T1, Eukaryotic translation initiation factor 2-alpha kinase 3 (Homo sapiens) (UniProt Q9NZJ5); assay: Activation of PERK phosphorylation in human PC3 cells after 24 hrs by Western blot analysis; assay type: cell-based; procedure, shortened: as §2
T1 sequence (whole entry): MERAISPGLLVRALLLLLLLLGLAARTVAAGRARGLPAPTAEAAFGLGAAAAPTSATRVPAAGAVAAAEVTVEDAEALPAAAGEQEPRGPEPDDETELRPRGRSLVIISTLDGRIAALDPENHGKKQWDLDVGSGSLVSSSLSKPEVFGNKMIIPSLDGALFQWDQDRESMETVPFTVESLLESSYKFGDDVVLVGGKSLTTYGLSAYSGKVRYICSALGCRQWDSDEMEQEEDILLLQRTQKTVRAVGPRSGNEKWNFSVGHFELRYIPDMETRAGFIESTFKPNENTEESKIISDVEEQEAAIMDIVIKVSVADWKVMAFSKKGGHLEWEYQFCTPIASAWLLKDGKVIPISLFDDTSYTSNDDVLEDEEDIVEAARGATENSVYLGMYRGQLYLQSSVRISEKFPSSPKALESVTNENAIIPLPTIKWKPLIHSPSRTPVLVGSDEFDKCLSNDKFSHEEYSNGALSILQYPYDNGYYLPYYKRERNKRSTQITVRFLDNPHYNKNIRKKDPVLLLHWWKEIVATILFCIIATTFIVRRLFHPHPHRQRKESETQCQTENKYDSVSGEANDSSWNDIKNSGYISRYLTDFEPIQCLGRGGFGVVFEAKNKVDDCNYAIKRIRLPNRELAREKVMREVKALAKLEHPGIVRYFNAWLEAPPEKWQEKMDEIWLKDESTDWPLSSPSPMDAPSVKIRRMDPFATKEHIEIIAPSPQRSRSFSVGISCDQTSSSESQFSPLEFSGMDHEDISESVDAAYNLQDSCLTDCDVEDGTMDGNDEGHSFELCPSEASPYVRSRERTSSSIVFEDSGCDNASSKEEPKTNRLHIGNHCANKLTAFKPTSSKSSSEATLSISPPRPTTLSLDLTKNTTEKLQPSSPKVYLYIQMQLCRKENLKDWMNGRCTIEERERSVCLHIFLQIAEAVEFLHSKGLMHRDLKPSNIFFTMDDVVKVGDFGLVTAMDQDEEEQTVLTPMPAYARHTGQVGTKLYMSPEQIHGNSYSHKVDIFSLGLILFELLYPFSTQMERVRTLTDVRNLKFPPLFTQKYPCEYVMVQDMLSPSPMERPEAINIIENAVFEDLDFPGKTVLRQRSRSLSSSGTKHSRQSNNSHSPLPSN

## Cc1cc(C)cc(COc2cc3c(cc2OCc2cc(C)cc(C)c2)[C@@H]2C[C@H](O)C[C@@H](C)N2CC3)c1 (racemic)
PC-3M [1]
  inhibition in vivo at 15 mg/kg: 40.5%
PC-3 [2]
  Activity: inactive
PC-3 [3]
  Activity: 11.9 - 14.5%
PC-3M [4]
  Activity: 2.45 ×10⁹ /s/cm2
PC-3 [5]
  Activity: inactive
PC-3 [6]
  Activity: inactive
PC-3 [7]
  Activity: 80.2 - 81.4%
PC-3M [8]
  Activity: 0.42 g
PC-3 [9]
  Activity: 2.6%
PC-3 [10]
  Activity: Active
PC-3 [11]
  Activity: 2.5%
[12]
  Activity: 16.3 g
PC-3 [13]
  Activity: Active
PC-3 [14]
  Activity: Active
[15]
  Activity: Active
